Reference: ChEMBL document CHEMBL4732130, “Synthesis and characterization of 1,2,4-triazolo[1,5-a]pyrimidine-2-carboxamide-based compounds targeting the PA-PB1 interface of influenza A virus polymerase” (Eur J Med Chem, 2021)
≈ marks a conversion by molar mass, not a printed value. Where “and” joins values, the source holds several entries; their conditions need not be identical. Equal values may be shown once.

Legend:
Influenza A virus = test: Antiviral activity against Influenza A virus A/PR/8/34 (H1N1) infected in MDCK cells assessed as reduction in plaque formation treated 1 hr post viral infection and measured after 48 hrs post-infection by toluidine blue staining based plaque reduction assay; assay type: functional, organism-based; settings: A/Puerto Rico/8/1934(H1N1)
[1] = Cytotoxicity in dog MDCK cells assessed as reduction in cell viability incubated for 24 to 120 hrs by MTT assay; assay type: cell-based, Canis lupus familiaris; settings: time 24-120 hrs
[2] = Inhibition of Influenza A virus 6His-tagged PA (239 to 716 residues)/GST-tagged PB1 (1 to 25 residues) expressed in Escherichia coli BL21 pLysS protein-protein interaction using 3,3',5,5'tetramethylbenzedine as substrate by ELISA
MDCK = test: (§1) Cytotoxicity against dog MDCK cells assessed as reduction in cell viability incubated for 48 hrs by MTT assay; assay type: cell-based, Canis lupus familiaris; settings: mdck, 48 h
In short: (§2)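 MDCK cells seeded at 2 × 10^4/well and grown 24 h, then given serial compound dilutions in DMEM with 10% FBS (DMSO control) for 48 h at 37 °C. MTT (5 mg/mL stock) added for 4 h, cells solubilised overnight, OD read at 620 nm. […] Mean ± SD of ≥3 independent experiments in duplicate.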

[3] = Equilibrium solubility of the compound in phosphate buffer at pH 7.4 incubated for 2 hrs; assay type: physicochemical; settings: for solubility: buffer, pH 7.4, 2 h, 2 h; for solubility thermodynamic at 2 h: phosphate buffer, pH 7.4
[4] = biological target: RNA-directed RNA polymerase (Influenza A virus (strain A/Puerto Rico/8/1934 H1N1), UniProt P03428+P03431+P03433); test: Inhibition of RdRP activity in Influenza A virus A/PR/8/34 (H1N1) infected in HEK293T cells co-transfected with NP/PA/PB1/PB2/pPolI-Flu-ffLuc/pRL-SV40 incubated for 24 hrs by minireplicon based dual luciferase assay; assay type: cell-based, Influenza A virus (A/Puerto Rico/8/1934(H1N1))
In short: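 HEK293T cells (2 × 10^5/well) plated overnight, then calcium-phosphate transfected with PB1, PB2, PA and NP plasmids (100 ng each), pPolI-Flu-ffLuc reporter (50 ng; WSN segment 8 noncoding ends) and pRL-SV40 (50 ng), with compound or DMSO present. Medium replaced at 5 h with compound-containing DMEM. Dual luciferase read at 24 h. Firefly normalised to Renilla, DMSO set as 100% polymerase activity.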

[5] = Metabolic stability in human liver microsomes assessed as compound remaining at 10 uM preincubated for 5 mins followed by NADPH addition and measured after 60 mins by LC-MS/MS analysis; assay type: ADME, Microsome; settings: time 65 min, read-out: Stabilty
In short: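 Compound at 10 µM preincubated 5 min at 37 °C with human liver microsomes (1 mg/mL) in 0.1 M phosphate, pH 7.4. Reaction started with 2 mM NADPH. Samples taken at 0, 10, 20, 40 and 60 min, quenched in cold acetonitrile containing labetalol internal standard, and centrifuged. Analysed by LC-MS/MS (Q-TOF) for percent unchanged compound and metabolites. Half-life and intrinsic clearance estimated.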

[6] = Protein binding in human plasma assessed as unbound fraction at 5 uM incubated for 4 hrs by UPLC/MS-MS based rapid equilibrium dialysis method; assay type: ADME, cell-free
In short: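 Compound at 5 µM in human plasma, dialysed against buffer by rapid equilibrium dialysis for 4 h at 37 °C. Chamber aliquots matrix-matched, precipitated with acetonitrile, and quantified by UPLC-MS/MS peak areas.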

[7] = as §1; assay type: cell-based, Canis lupus familiaris; settings: MDCK cells; in short: as §2

Structure (SMILES) | EC50 (Influenza A virus) | IC50 [2] | CC50 (MDCK) | also measured
COc1ccc(C(=O)Nc2nc3n(n2)C(c2ccccc2)C=C(C)N3)cc1 (stereo not given) | > 100 µM |  |  | CC50 [1]: > 250 µM
Cc1cc(-c2ccccc2)n2nc(C(=O)Nc3sc(C)c(C)c3C(N)=O)nc2n1 | > 50 µM | > 200 µM | > 250 µM | 
Cc1cc(-c2ccccc2)n2nc(C(=O)Nc3c(C(N)=O)sc4ncccc34)nc2n1 | > 100 µM | 3.3 µM | > 250 µM | 
Cc1cc(-c2ccccc2)nc2nc(C(=O)Nc3ccccc3C(N)=O)nn12 | 31 µM | 7 µM | > 250 µM | solubility [3]: 82.2 uM and 30.6 ug ml-1; EC50 [4]: 5.8 µM; remaining at 1 h, 10 µM [5]: 76%; Fu [6]: 22.45%
Cc1cc(-c2ccccc2)nc2nc(C(=O)Nc3ccsc3C(N)=O)nn12 | > 100 µM | 50 µM | 240 µM | 
Cc1cc(-c2ccccc2)n2nc(C(=O)Nc3sc4c(c3C(=O)Nc3ccccn3)CCCCC4)nc2n1 | 48 µM | 23 µM | > 250 µM | 
Cc1cc(-c2ccccc2)nc2nc(C(=O)Nc3c(C(N)=O)sc4ncccc34)nn12 | 43 µM | > 200 µM | 51 µM | 
Cc1cc(-c2ccccc2)n2nc(C(=O)Nc3c(C(N)=O)sc4ccccc34)nc2n1 | 22 µM | > 200 µM | > 250 µM | 
Cc1cc(-c2ccccc2)nc2nc(C(=O)Nc3sc4c(c3C(=O)O)CCCCC4)nn12 | 70 µM | 18 µM | > 250 µM | 
Cc1cc(-c2ccccc2)n2nc(C(=O)Nc3sc4c(c3C(N)=O)CCCC4)nc2n1 | 32 µM | 15 µM | > 250 µM | 
Cc1cc(-c2ccccc2)n2nc(C(=O)Nc3c(C(N)=O)sc4c3CCCCC4)nc2n1 | > 50 µM | > 200 µM | 90 µM | 
Cc1cc(-c2ccccc2)n2nc(C(=O)Nc3sc4c(c3C(=O)O)CCCCC4)nc2n1 | 50 µM | 19 µM | > 250 µM | 
Cc1cc(-c2ccccc2)n2nc(C(=O)Nc3sc4c(c3C(N)=O)CCC4)nc2n1 | 22 µM | 6.2 µM | > 250 µM | 
Cc1cc(-c2ccccc2)n2nc(C(=O)Nc3ccccc3C(N)=O)nc2n1 | > 100 µM | 11 µM | > 250 µM | solubility [3]: 17.6 uM and 6.55 ug ml-1
Cc1cc(-c2ccccc2)n2nc(C(=O)Nc3sc4ccccc4c3C(N)=O)nc2n1 | 49 µM | > 200 µM | > 250 µM | 
Cc1cc(-c2ccccc2)n2nc(C(=O)Nc3nc4ccccc4s3)nc2n1 | > 50 µM | 21 µM | > 250 µM | 
CCC1CCc2c(sc(NC(=O)c3nc4nc(C)cc(-c5ccccc5)n4n3)c2C(N)=O)C1 (stereo not given) | 15 µM | > 200 µM | > 250 µM | 
Cc1cc(-c2ccccc2)nc2nc(C(=O)Nc3nc4ccccc4s3)nn12 |  | > 200 µM | 233 µM | 
Cc1cc(-c2ccccc2)n2nc(C(=O)Nc3ccsc3C(N)=O)nc2n1 | 43 µM | 31 µM |  | CC50 at 48 h [7]: 250 µM
COc1cc2nc(N3CCN(C(=O)c4ccco4)CC3)nc(N)c2cc1OC [PRAZOSIN] |  |  |  | solubility thermodynamic at 2 h [3]: 62.8 µM (≈ 24.1 µg/mL)
CC(=O)[C@H]1CC[C@H]2[C@@H]3CCC4=CC(=O)CC[C@]4(C)[C@H]3CC[C@]12C [PROGESTERONE] |  |  |  | solubility thermodynamic at 2 h [3]: 6.5 µM (≈ 2.04 µg/mL)
NC(=O)c1ncn([C@@H]2O[C@H](CO)[C@@H](O)[C@H]2O)n1 [RIBAVIRIN] | 10 µM |  |  | CC50 at 48 h [7]: > 250 µM; EC50 [4]: 24 µM
